Records with an inconclusive call do not appear.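 How the source made its calls, unless noted: active means growth inhibition above 25% in both replicates, a cutoff set 3 SD above the mean; inconclusive means above 25% in only one replicate; inactive means the rest.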
What was measured:
[1] = OD615 S. cerevisiae growth inhibition, permissive medium, pilot counter-assay, permissive growth control for S. cerevisiae lifespan shortening project (AID 705); conditions: OD615, 24 h, at 10 µM, active compounds read high
Summary of the method: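 Material: engineered DeaD yeast; compound dosing: one dose 10 µM, DMSO 0.25% final; measure: yeast growth inhibition indicated by reduced 24 h OD615; detection: OD615 turbidity read; incubation: cells pre-grown 4 h, then 24 h compound exposure, 30 °C humidified; medium: permissive synthetic complete medium with raffinose and galactose carbon sources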

[2] = Restrictive medium S. cerevisiae growth inhibition, OD615, pilot screen of yeast lifespan reduction project, restrictive growth control (AID 706;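 active means growth inhibition above a set limit, 3 SD over mean compound inhibition, in both replicates, cut at about 43% in these data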;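 further: modified DeaD lifespan yeast strain shifted to restrictive glucose medium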); conditions: OD615, 48 h, at 10 µM, active compounds read high
Summary of the method: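 material = engineered S. cerevisiae DeaD strain | medium = glucose-based CSMM-D restrictive medium | times = 4 h pre-incubation, 48 h exposure at 30 °C | technique = OD615 absorbance reading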

[3] = viability gain of MRP-1-high H69AR cells under doxorubicin, pilot screen, MRP-1 activator project, CellTiter-Glo, duplicate (AID 807;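 active means viability increase at or above a cutoff of the median across tested compounds plus 3 SD, cut at about 8.5% in these data, passing the limit was not always enough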;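 further: compound pretreatment 18-22 h then 72 h combined with doxorubicin; 0% = doxorubicin alone and 100% = vehicle without doxorubicin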); conditions: H69AR viability with doxorubicin, CellTiter-Glo luminescence; at 10 µM; active compounds read high
[4] = growth suppression of beta-catenin knockout HCT116, pilot screen, human colon tumor cells (AID 823;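 active means cell viability at or below a set limit in both duplicate runs, the limit being the all-compound median minus 4 SD, cut at about 23% in these data, passing the limit was not always enough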;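 further: 0% = wells killed by 20 µM Hyamine and 100% = untreated DMSO cell wells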); conditions: CellTiter-Glo, 60 h, at 10 µM, active compounds read low
[5] = growth suppression of PTEN-deleted HCT116, pilot screen, cell-based, HCT116 clonal line, CellTiter-Glo (AID 824;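 active means viability at or below 27.92% in each of two runs, the all-compound median minus 4 SD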;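 further: 0% = 20 µM Hyamine control and 100% = vehicle cell control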); conditions: 60 h, at 10 µM, active compounds read low
[6] = inhibitors of the yeast RAM network, pilot screen, dse1pr::URA3 reporter, 5-FOA selection (AID 869;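 active means inhibition over a set limit, the all-compound mean plus 3 SD, in both replicate runs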;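 further: 0% = DMSO wells with no growth and 100% = 10 µM 1-NA-PP1 with full growth; RAM network block rescues cells from 5-FOA so hits raise OD615 growth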); conditions: S. cerevisiae dse1pr::URA3 5-FOA growth, OD615, 2 d; at 10 µM; active compounds read high; strain carries analog-sensitive mutant Cbk1 kinase
[7] = RAM signaling pathway blockade in yeast – S. cerevisiae, Pdr1DBD-CYC8 efflux-inhibited sensitized strain, primary screen (AID 1298;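 active means RAM network inhibition above 8.4% in each of two replicates, 3 SD over the compound average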;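 further: 0% = DMSO untreated cells without growth and 100% = 10 µM 1-NA-PP1 full growth; higher means more yeast growth rescued from 5-FOA killing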); conditions: S. cerevisiae cbk1-as DSE1-URA3 strain, 5-FOA growth OD615, 2 d; at 50 µM; active compounds read high

CC(=O)c1cccc(NC(=O)c2cc3ccccn3n2)c1
inactive: growth inhibition [1] -5.62% | growth inhibition [2] 4.32% | viability increase [3] -2.31% | viability [4] 99% | viability [5] 95.8% | inhibition [6] 0.705% | RAM network inhibition [7] -0.31%

COc1ccc(Cc2nnc(-c3cccc(C)c3)o2)cc1OC
inactive: growth inhibition [1] -11.4% | growth inhibition [2] 2.94% | viability increase [3] 1.15% | viability [4] 95.4% | viability [5] 84.4% | inhibition [6] 1.84% | RAM network inhibition [7] 7.99%

CCOC(=O)C1=C(CS(=O)(=O)c2ccccc2)NC(=O)NC1c1ccccc1OCC (configuration not stated)
inactive: growth inhibition [1] -15.1% | growth inhibition [2] -5.42% | viability increase [3] 0.13% | viability [4] 98.7% | viability [5] 101% | inhibition [6] 2.07% | RAM network inhibition [7] -0.04%

Cc1ccccc1-n1c(Cn2c(=O)sc3ccccc32)nnc1SCC(=O)N1CCOCC1
inactive: growth inhibition [1] -5.92% | growth inhibition [2] -11.6% | viability increase [3] -1.91% | viability [4] 102% | viability [5] 100% | inhibition [6] 1.56% | RAM network inhibition [7] 1.01%

Cn1c(C(=O)NCCN2CCCCCC2)cc2c(=O)n(C)c3ccccc3c21
inactive: growth inhibition [1] -1.66% | growth inhibition [2] 0.56% | viability increase [3] -5.04% | viability [4] 65.7% | viability [5] 74.9% | inhibition [6] 1.29% | RAM network inhibition [7] 5.21%

CC(=O)n1c2ccccc2c2c1c1ccccc1n2C
inactive: growth inhibition [1] 10.6% | growth inhibition [2] 3.17% | viability increase [3] -4.83% | viability [4] 96% | viability [5] 82.6% | inhibition [6] 2.49% | RAM network inhibition [7] 2%

CCCCCOc1ccc(NC(=O)CCCC(=O)O)cc1
inactive: growth inhibition [1] -3.13% | growth inhibition [2] 2.42% | viability increase [3] -0.75% | viability [4] 91.1% | viability [5] 97.8% | inhibition [6] -0.545% | RAM network inhibition [7] 1.02%

Cc1cc(C)cc(Nc2cc(C)nc3nc(C)nn23)c1
inactive: growth inhibition [1] -3.56% | growth inhibition [2] 11.6% | viability increase [3] -2.41% | viability [4] 95.9% | viability [5] 90.8% | inhibition [6] 1.87% | RAM network inhibition [7] -0.26%

CN(c1ccccc1)S(=O)(=O)c1cccc(C(=O)N2CCN(c3ccccn3)CC2)c1
inactive: growth inhibition [1] 2.2% | growth inhibition [2] 4.43% | viability increase [3] -0.97% | viability [4] 81% | viability [5] 86.1% | inhibition [6] -0.145% | RAM network inhibition [7] -1.92%

COc1ccc2c(c1)CC(C1(O)C(=O)N(C)c3ccccc31)C2=O (configuration not stated)
inactive: growth inhibition [1] 2.02% | growth inhibition [2] -8.81% | viability increase [3] -3.79% | viability [4] 94% | viability [5] 93.3% | inhibition [6] 0.845% | RAM network inhibition [7] 2.96%

COc1ccc(N2CCN(c3cc(C)c4ccc(O)cc4n3)CC2)cc1
inactive: growth inhibition [1] 3.12% | growth inhibition [2] 10.5% | viability increase [3] -2.1% | viability [4] 75.7% | viability [5] 79.8% | inhibition [6] 0.39% | RAM network inhibition [7] 6.62%

CCOC(=O)c1c(N)sc(C(=O)N2CCCCCC2)c1C
inactive: growth inhibition [1] -20.4% | growth inhibition [2] -21.8% | viability increase [3] 0.25% | viability [4] 96.7% | viability [5] 91.2% | inhibition [6] -0.305% | RAM network inhibition [7] -0.21%

CC(=O)N(c1ccccc1)C1SC(=O)N(c2ccccc2)C1=O (configuration not stated)
inactive: growth inhibition [1] -15.9% | growth inhibition [2] -9.37% | viability increase [3] -0.06% | viability [4] 97.9% | viability [5] 99.7% | inhibition [6] 3.73% | RAM network inhibition [7] 6.65%

CCN(CC)S(=O)(=O)c1ccc(C(=O)OCCN2C(=O)CCC2=O)cc1
inactive: growth inhibition [1] -4.98% | growth inhibition [2] 10.3% | viability increase [3] 0.48% | viability [4] 102% | viability [5] 101% | inhibition [6] 0.755% | RAM network inhibition [7] 4.16%

CCCCN(C)C(=O)c1ccc2c(c1)N(CC)C(=O)c1ccccc1S2(=O)=O
inactive: growth inhibition [1] -2.31% | growth inhibition [2] 3.19% | viability increase [3] -1.45% | viability [4] 87.8% | viability [5] 91.2% | inhibition [6] 1.74% | RAM network inhibition [7] 4.11%

COc1ccc(-c2nnc(SCC(=O)N3CCN(c4ccccc4)CC3)o2)cc1OC
inactive: growth inhibition [1] -7.28% | growth inhibition [2] 7.65% | viability increase [3] -6.37% | viability [4] 73.7% | viability [5] 90% | inhibition [6] 1.64% | RAM network inhibition [7] 1.67%

CSc1cc(/C=N/O)c(SC)s1
inactive: growth inhibition [1] -6.62% | growth inhibition [2] 1.13% | viability increase [3] -3.3% | viability [4] 97.3% | viability [5] 95.9% | inhibition [6] 0.395% | RAM network inhibition [7] -1.95%

CC(=O)c1ccc(OCC(O)CN2C(C)(C)CC(O)CC2(C)C)cc1 (configuration not stated)
inactive: growth inhibition [1] -16.9% | growth inhibition [2] -12.3% | viability increase [3] 1.37% | viability [4] 105% | viability [5] 96.8% | inhibition [6] 1.66% | RAM network inhibition [7] 7.12%

Cc1cc(C(F)(F)F)n2ncc(C(=O)O)c2n1
inactive: growth inhibition [1] 2.26% | growth inhibition [2] 0.105% | viability increase [3] -0.34% | viability [4] 98.3% | viability [5] 91% | inhibition [6] -0.025% | RAM network inhibition [7] 0.78%

O=C(NCCN1CCc2ccccc2C1)Nc1ccc(F)cc1
inactive: growth inhibition [1] -4.88% | growth inhibition [2] -2.83% | viability increase [3] -3.99% | viability [4] 105% | viability [5] 100% | inhibition [6] 2.19% | RAM network inhibition [7] 2.62%

CCN1CCN(CC(=O)NC2CCCC2)C(=O)C1=O
inactive: growth inhibition [1] 5.56% | growth inhibition [2] -5% | viability increase [3] 0.46% | viability [4] 114% | viability [5] 94.9% | inhibition [6] 1.52% | RAM network inhibition [7] 1.79%

CN(C)S(=O)(=O)c1ccc(-c2ccccc2)cc1
inactive: growth inhibition [1] -6.75% | growth inhibition [2] -4.33% | viability increase [3] 0.02% | viability [4] 91.9% | viability [5] 90.6% | inhibition [6] 0.455% | RAM network inhibition [7] 8.77%

COc1ccc(-n2c(Cc3cc(=O)[nH]c(=O)[nH]3)nnc2SCC(=O)NC2CCCC2)cc1
inactive: growth inhibition [1] -0.575% | growth inhibition [2] 2.41% | viability increase [3] 1.47% | viability [4] 104% | viability [5] 107% | inhibition [6] 0.535% | RAM network inhibition [7] 3.15%

CCOC(=O)N1CCN(c2ncnc3nc[nH]c23)CC1
inactive: growth inhibition [1] -8.7% | growth inhibition [2] -10.1% | viability increase [3] -1.85% | viability [4] 109% | viability [5] 106% | inhibition [6] 0.595% | RAM network inhibition [7] 4.23%

Cc1c(C(=O)Nc2ccncc2)sc2nc(-c3ccccc3)cn12
inactive: growth inhibition [1] 0.39% | growth inhibition [2] 9.21% | viability increase [3] 2.2% | viability [4] 89.2% | viability [5] 89.2% | inhibition [6] 0.99% | RAM network inhibition [7] -1.99%

COc1ccc(-c2nc(CS(=O)CC(=O)NC3CCCc4ccccc43)c(C)o2)cc1OC (configuration not stated)
inactive: growth inhibition [1] -8.29% | growth inhibition [2] 3.54% | viability increase [3] -2.94% | viability [4] 84.5% | viability [5] 90.9% | inhibition [6] 1.64% | RAM network inhibition [7] 8.66%

O=S(=O)(NCCc1cn2ccccc2n1)c1ccc2c(c1)OCCO2
inactive: growth inhibition [1] -2.27% | growth inhibition [2] -2.71% | viability increase [3] -2.56% | viability [4] 105% | viability [5] 97% | inhibition [6] 1.62% | RAM network inhibition [7] 2.25%

COc1ccc(C2CC(c3ccc(Cl)c(Cl)c3)Nc3nc(N)nn32)cc1 (configuration not stated)
inactive: growth inhibition [1] -6.79% | growth inhibition [2] 12.7% | viability increase [3] -2.3% | viability [4] 75.4% | viability [5] 76.4% | inhibition [6] 2.52% | RAM network inhibition [7] 5.52%

CCOc1ccc(-c2cc(NC(=O)Cn3ncc4c3-c3ccccc3OC4)on2)cc1OCC
inactive: growth inhibition [1] -7.96% | growth inhibition [2] -3.25% | viability increase [3] 1.4% | viability [4] 98.8% | viability [5] 91.2% | inhibition [6] 1.22% | RAM network inhibition [7] -0.17%

CCOC(=O)c1ccccc1NC(=O)CN(c1ccccc1OCC)S(C)(=O)=O
inactive: growth inhibition [1] 2.85% | growth inhibition [2] 1.95% | viability increase [3] -1.57% | viability [4] 96.4% | viability [5] 98% | inhibition [6] 1.1% | RAM network inhibition [7] 2.46%

CC(=O)Oc1cc2c(C(=O)NCc3ccncc3)c(C)oc2c2ccccc12
inactive: growth inhibition [1] -15.1% | growth inhibition [2] -16.8% | viability increase [3] -3.14% | viability [4] 90.9% | viability [5] 95.8% | inhibition [6] 0.64% | RAM network inhibition [7] 8.02%

CCCc1cc(C(=O)NC2CCCC2)no1
inactive: growth inhibition [1] -11.7% | growth inhibition [2] -2.35% | viability increase [3] 0.7% | viability [4] 103% | viability [5] 98.1% | inhibition [6] 0.365% | RAM network inhibition [7] 3.3%

Cc1ccc2nc(NC(=O)C3CCN(S(=O)(=O)c4ccc5c(c4)oc(=O)n5C)CC3)sc2c1
inactive: growth inhibition [1] -5.8% | growth inhibition [2] -24.5% | viability increase [3] 1.75% | viability [4] 82.2% | viability [5] 88.9% | inhibition [6] 1.54% | RAM network inhibition [7] 9.3%

COc1ccccc1C1C(C(N)=O)=C(C)Nc2nc(-c3ccccc3Cl)nn21 (configuration not stated)
inactive: growth inhibition [1] -4.68% | growth inhibition [2] -4.21% | viability increase [3] -2.13% | viability [4] 92.9% | viability [5] 95.8% | inhibition [6] 0.48% | RAM network inhibition [7] -2.19%

COC(=O)c1cccc(NC(=O)C(C)N2C(=O)c3ccccc3C2=O)c1 (configuration not stated)
inactive: growth inhibition [1] -16.2% | growth inhibition [2] 10.2% | viability increase [3] -1.25% | viability [4] 93.4% | viability [5] 106% | inhibition [6] 1.77% | RAM network inhibition [7] 2.77%

O=C(Nc1cc(=O)c2ccccc2o1)N1CCOCC1
inactive: growth inhibition [1] 1.73% | growth inhibition [2] -7.41% | viability increase [3] -2.39% | viability [4] 103% | viability [5] 103% | inhibition [6] 2.6% | RAM network inhibition [7] 1.4%

Source: PubChem BioAssay
